# Results pooled from the literature.
# Protocols differ between the studies behind these lines.
# Organism: Klebsiella pneumoniae
Compound,assay,test system,setting,quantity,result
CC(C)(O/N=C(\C(=O)N[C@@H]1C(=O)N2C(C(=O)[O-])=C(C[n+]3ccccc3)CS[C@H]12)c1csc(N)n1)C(=O)O,"microbial growth, broth dilution",,"20 h, clinical isolate",MIC,> 128 µg/mL
Cc1[nH]c(C(=O)Nc2ccc(C(=O)NCC(=O)O)cc2N2CCNCC2)c(Cl)c1Cl.Cl,"microbial growth, broth dilution",ATCC700603,,MIC,> 32 µg/mL
COc1cc(C=Nc2ccc([N+](=O)[O-])cc2)ccc1O,"microbial growth, disc diffusion",,"2000 µg/mL, 24 h",inhibition zone,14.4 mm
CC(C)(C)OC(=O)N[C@H]1CCN(c2cc(C(=O)NCC(=O)O)ccc2NC(=O)c2cc(Br)c(Br)[nH]2)C1,"microbial growth, broth dilution",ATCC700603,,MIC,> 32 µg/mL
O=C(O)c1cn(C2CC2)c2cc(N3CCNCC3)c(F)cc2c1=O,microbial growth,ATCC700603,,MIC,32 µM
C[C@H]1COc2c(N3CCN(C)CC3)c(F)cc3c(=O)c(C(=O)O)cn1c23,"microbial growth, broth dilution",,,MIC,> 16 µg/mL
COc1cc(C=Nc2ccc(Cl)cc2Cl)ccc1O,"microbial growth, disc diffusion",,"2000 µg/mL, 24 h",inhibition zone,15 mm
Cc1[nH]c(C(=O)Nc2ccc(C(=O)NCc3n[nH]c(=O)o3)cc2N2CCN(C(=O)OC(C)(C)C)CC2)c(Cl)c1Cl,"microbial growth, broth dilution",ATCC700603,,MIC,> 32 µg/mL
C[C@@H](O)[C@H]1C(=O)N2C(C(=O)O)=C(SCCNC=N)C[C@H]12,"microbial growth, broth dilution",,,MIC,0.5 µg/mL
COc1cc(C=Nc2ccc(C)cc2Cl)ccc1O,"microbial growth, disc diffusion",,"2000 µg/mL, 24 h",inhibition zone,15 mm
CN[C@H](CC(C)C)C(=O)N[C@H]1C(=O)N[C@@H](CC(N)=O)C(=O)N[C@H]2C(=O)N[C@H]3C(=O)N[C@H](C(=O)N[C@H](C(=O)O)c4cc(O)cc(O)c4-c4cc3ccc4O)[C@H](O)c3ccc(c(Cl)c3)Oc3cc2cc(c3O[C@@H]2O[C@H](CO)[C@@H](O)[C@H](O)[C@H]2O[C@H]2C[C@](C)(N)[C@H](O)[C@H](C)O2)Oc2ccc(cc2Cl)[C@H]1O,microbial killing,ATCC27736,,MBC,1000 µg/mL
Cc1[nH]c(C(=O)Nc2ccc(C(=O)NCC(=O)O)cc2N2CC[C@H](N)C2)c(Cl)c1Cl.Cl,"microbial growth, broth dilution",ATCC700603,,MIC,> 32 µg/mL
C[C@@H](O)[C@H]1C(=O)N2C(C(=O)O)=C(SCCN=CN)C[C@H]12,"microbial growth, broth dilution",,clinical isolate,MIC90,256 µg/mL
